MOR-DOR inv ag: inverse agonists of human mu-delta opioid receptor heterodimerization | cell-based MOR-DOR heterodimer luminescence, inverse agonism | P35372+P41143 | 340,000 compounds, 0.21% hits | inhibition, % at 9.3 µM; in the data active = inhibition above about 22%, passing the limit was not always enough
HTR5A ag ctr: counter-screen for OPRM1-OPRD1 agonists: human HTR5A agonism; P47898; HTR5A agonist assay, luminescence, cell-based; activation, % at 9.3 µM; 340,000 compounds, 0.61% hits; in the data active = activation mostly above about 9.5%, no sharp cut-off; inactive = mostly below about 7.6%
Target sequence (P47898 whole entry, looked up): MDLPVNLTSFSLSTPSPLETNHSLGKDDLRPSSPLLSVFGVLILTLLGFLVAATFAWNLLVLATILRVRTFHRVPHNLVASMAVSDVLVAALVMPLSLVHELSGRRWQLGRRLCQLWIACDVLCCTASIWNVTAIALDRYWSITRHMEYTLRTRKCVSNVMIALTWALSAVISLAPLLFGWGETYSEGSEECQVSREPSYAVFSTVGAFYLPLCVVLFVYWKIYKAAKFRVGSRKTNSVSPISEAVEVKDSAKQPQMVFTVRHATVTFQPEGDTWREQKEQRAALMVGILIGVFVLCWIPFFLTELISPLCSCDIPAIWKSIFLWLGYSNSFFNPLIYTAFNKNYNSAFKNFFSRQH
MOR-DOR ag: agonists of human mu-delta opioid receptor heterodimerization; P35372+P41143; cells, OPRM1-OPRD1 heterodimerization, luminescence; activation, % at 9.3 µM; 340,000 compounds, 0.3% hits; in the data active = activation above about 18%
MC4R ag barr: human MC4R agonism via beta-arrestin | P32245 | U2OS MC4R beta-arrestin complementation, luminescence; percent of melanotan II response, DMSO zero | activation, % at 8.9 µM | 360,000 compounds, 0.98% hits;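 active = activation above a per-plate cutoff, the mean activation of sample wells on that plate plus 3 SD, cut at about 8% in these data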
HTR5A inv ag: HTR5A inverse agonism, opioid heterodimer counter-screen | P47898 | HTR5A cell line, luminescence | inhibition, % at 9.3 µM | 340,000 compounds, 0.083% hits | AID 504634; in the data active = inhibition mostly above about 23%, no sharp cut-off; inactive = mostly below about 18%
MC4R antagonist: blocks human MC4R cAMP signaling. P32245. MC4R-expressing cells, MTII-stimulated cAMP, LANCE TR-FRET. inhibition, % at 6.5 µM. 360,000 compounds, 0.48% hits;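 active = inhibition above its plate's cutoff, the mean of tested wells on that plate plus 3 SD, cut at about 29% in these data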
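Test system: U2OS cells stably expressing human melanocortin 4 receptor (MC4R); also added: Melanotan II challenge; compound: 6.5 µM single dose; timing: 30-min compound preincubation, 1-h Melanotan II challenge, 1-h detection, room temperature; signal: Eu-cAMP/anti-cAMP TR-FRET, emission 671 nm; repeats: one well per compound, no replicates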
Of the large screens only hits and unclear results are named; the others gave an inactive call. Compounds with a hit are over-represented: about 2.4% of the library has one in this group of screens.

Cc1cc(NC(=O)CSc2nc3ccccc3c(=O)n2CCCC(=O)NCc2ccccc2)n[nH]1	none
CC1CCCN(CCCOc2ccccc2-c2ccccc2)C1 (stereo not drawn)	none
CS(=O)(=O)c1sc(C#N)c2c1C(=O)CC(c1ccccc1)C2 (stereo not drawn)	MOR-DOR inv ag 35.5, MC4R antagonist 32.9
COc1cccc(/C=N/NC(=O)c2nc(-c3ccccc3)cc(-c3ccccc3)n2)c1	none
COc1ccc(CC(=O)NNC(=O)c2ccc(SCc3cc(F)ccc3F)c([N+](=O)[O-])c2)cc1	MC4R ag barr 9.0
CC(C)(C)N/N=C/c1cc(Cl)cc([N+](=O)[O-])c1O	none
O=C(OCc1ccc([N+](=O)[O-])cc1)c1cnc(Cl)c(Cl)c1	none
CCOC(=O)N1CCN(CCC(=O)c2ccc(Cl)cc2)CC1	none
O=C(Cc1c[nH]c2ccccc12)NCc1ccncc1	HTR5A ag ctr 11
O=c1[nH]c(/C=C/c2ccccc2[N+](=O)[O-])nc2ccccc12	MC4R ag barr 8.8
COc1ccc(-c2nnc(SCc3nc4ccccc4c(=O)[nH]3)o2)cc1	MC4R ag barr 8.2
CCCN(CC(=O)Nc1ccccc1C)C(=O)COC(=O)c1cnc(C)cn1	HTR5A ag ctr 10
O=C(c1cc([N+](=O)[O-])ccc1Cl)N1CCN(Cc2ccccc2)CC1	none
COc1cccc(C(=O)Nc2nnc(-c3ccc(OC)cc3OC)s2)c1	none
c1ccc(CCN(Cc2ccccc2)Cc2nc(C3CC3)no2)cc1	none
CCOc1ccc(N(CC(=O)NCc2ccc(F)cc2)C(=O)CCC(=O)Nc2nccs2)cc1	HTR5A ag ctr 12.7
COc1cccc(C(=O)O/N=C(\N)c2ccc([N+](=O)[O-])cc2)c1OC	HTR5A ag ctr 13.1, MC4R ag barr 8.6
CN1/C(=C\C(=O)COc2ccc3c(c2)OCO3)C(C)(C)c2ccccc21	HTR5A ag ctr 14
O=C(Nc1ccccc1N1CCCCC1)c1ccc(-c2cccc(Cl)c2)o1	none
O=C(CN(Cc1ccccc1)C(=O)CCl)c1cccc(Br)c1	HTR5A ag ctr 37.8, MOR-DOR ag 33.2
CN(C)CCC(=O)c1ccc2c(c1)OCO2	MC4R antagonist 33
Cc1c(C(=O)NC2CCCCC2)sc2ncnc(N3CCN(c4ccccc4)CC3)c12	HTR5A ag ctr 11
CCCCOc1ccc(C2(C)CC(=O)NC2=O)cc1 (stereo not drawn)	HTR5A ag ctr 12
CC1CN(c2ccc([N+](=O)[O-])c(NCCOc3ccc(Cl)cc3)c2)CC(C)N1 (stereo not drawn)	none
NS(=O)(=O)c1ccc(CNC(=O)c2sccc2-c2ccccc2)cc1	none
O=S(=O)(Nc1ccc(-c2ccc3nncn3n2)cc1)c1ccc(Cl)s1	HTR5A ag ctr 10
Cc1cc(S(=O)(=O)NCc2ccc3c(c2)OCO3)ccc1F	none
CCOc1ccc2ccccc2c1/C=N/NC(=O)CNC(=O)Cc1ccccc1	none
CCN(CC)c1ccc(NC(=O)Nc2cccc(C(C)=O)c2)cc1	HTR5A ag ctr 13
C/C(=N\NC(=O)CNc1cccc(C(F)(F)F)c1)c1ccc(Br)cc1	MC4R ag barr 8.3
CC(C)C[C@H](N)c1nnc(SCC(=O)Nc2ccc(Br)cc2)o1	none
O=C(Nc1ccc(F)cc1)c1oc2ccccc2c1NC(=O)C1CCCC1	none
CCS(=O)(=O)C1=NN2C(=N)/C(=C\c3ccc(SCc4ccco4)o3)C(=O)N=C2S1	HTR5A ag ctr 13
C=CCNC(=S)N/N=C/c1ccccc1OCCOc1ccccc1	MC4R ag barr 8.9
CCS(=O)(=O)N1CCC(C(=O)Nc2cccc(F)c2)CC1	none
CCOc1ccc(NS(=O)(=O)c2ccc(C(=O)N(C)CCc3ccc(OC)c(OC)c3)cc2)cc1	none
O=C(N/C(=C/c1ccc(F)cc1)C(=O)N1CCCC1)c1ccccc1	none
CN(C(=O)COC(=O)c1cc2ccccc2cc1O)c1c(N)n(Cc2ccccc2)c(=O)[nH]c1=O	none
COc1cccc(C2CC(c3ccc(Cl)cc3Cl)Nc3nc(N)nn32)c1 (stereo not drawn)	MC4R ag barr 9.2
Cc1ccc(C)c(OCCC(=O)OCC(=O)Nc2ccc(Cl)cn2)c1	MC4R ag barr 9.5
O=c1[nH]c(SCc2ccccc2Cl)nc2c1cnn2-c1ccccc1	MC4R ag barr 9.3
CC(C)n1c(N2CCN(C(=O)NCc3ccccc3)CC2)nc2ccccc21	HTR5A ag ctr 10
COc1ccc(CN2c3c(Br)cccc3C(=O)CS2(=O)=O)cc1	HTR5A inv ag 17
O=C(NN=C1CCCCCCC1)c1ccc(F)cc1	none
O=C(Nc1ccc(Br)cc1)c1cc(-c2ccncc2)nc2ccccc12	none
CN(CCO)c1ccc(-c2nn(C)c(=O)c3ccccc23)cc1[N+](=O)[O-]	none
CCC(CC)C(=O)c1c[nH]c(C(=O)NCCc2ccccn2)c1	HTR5A ag ctr 12.9
CCOc1ccc(N(CC(=O)NCc2ccc(F)cc2)C(=O)c2snc(C(N)=O)c2N)cc1	MC4R ag barr 12.8
CCOC(=O)c1c(NC(=O)CSc2n[nH]c(-c3ccco3)n2)sc(C)c1C	none
CCOC(=O)c1c(-c2ccc(-c3ccccc3)cc2)csc1NC(=O)CNCCN(C)C	none
Fc1cccc(NCCc2c[nH]c3ccccc23)n1	none
O=S(=O)(c1ccc(S(=O)(=O)N(Cc2ccccc2)Cc2ccco2)cc1)N1CCCC1	MC4R ag barr 8.5
O=C(CCCOc1ccccc1)Nc1ccc(Br)cc1	MC4R ag barr 8.6
Cc1ccc(S(=O)(=O)N2CCC(=O)N(CCOCc3cccc(F)c3)CC2)cc1	MC4R ag barr 8.4
Cc1ccc(-c2cc(C(=O)NCc3cnn(C)c3C)c3cc(Br)ccc3n2)cc1	none
CCN(CC)CCNC(=O)c1cn(CC)c2cc(N3CCN(C)CC3)c(F)cc2c1=O	none
CCN(c1ccccc1)S(=O)(=O)c1ccc(Cl)c(NC(=O)c2ccc(=O)[nH]n2)c1	HTR5A ag ctr 12
CCN1CCN(c2nc3c(C)cccn3c(=O)c2/C=C(\C#N)C(=O)NC)CC1	none
CC(C)C[C@H](NC(=O)OC(C)(C)C)c1nnc(SCC(=O)Nc2ccc(Br)cc2)o1	MC4R ag barr 8.3
CNC(=O)COC(=O)c1ccccc1Nc1ccccc1	none
Cn1c(N)c(C(=O)COC(=O)C2(c3ccc(F)cc3)CCCC2)c(=O)n(C)c1=O	HTR5A ag ctr 8.4
Cc1cccc(-c2cc(C(=O)Nc3ccncc3)c3ccccc3n2)c1	HTR5A ag ctr 12, MOR-DOR ag 21, MC4R ag barr 12
CCc1nnc(N2CCN(c3ncnc4c3oc3ccccc34)CC2)s1	none
